High-throughput results: PubChem, The Scripps Research Institute Molecular Screening Center
OX1R antag-1: blocks the human orexin 1 receptor; 330,000 tested, 1.8% active; OX1R-expressing cells, FRET antagonist read-out; inhibition, % at 6.6 µM; in the data active = inhibition mostly above about 38%, no sharp cut-off; inactive = mostly below about 40%;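 note: 0% = agonist challenge alone and 100% = reference antagonist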
Target sequence (O43613 whole entry, looked up): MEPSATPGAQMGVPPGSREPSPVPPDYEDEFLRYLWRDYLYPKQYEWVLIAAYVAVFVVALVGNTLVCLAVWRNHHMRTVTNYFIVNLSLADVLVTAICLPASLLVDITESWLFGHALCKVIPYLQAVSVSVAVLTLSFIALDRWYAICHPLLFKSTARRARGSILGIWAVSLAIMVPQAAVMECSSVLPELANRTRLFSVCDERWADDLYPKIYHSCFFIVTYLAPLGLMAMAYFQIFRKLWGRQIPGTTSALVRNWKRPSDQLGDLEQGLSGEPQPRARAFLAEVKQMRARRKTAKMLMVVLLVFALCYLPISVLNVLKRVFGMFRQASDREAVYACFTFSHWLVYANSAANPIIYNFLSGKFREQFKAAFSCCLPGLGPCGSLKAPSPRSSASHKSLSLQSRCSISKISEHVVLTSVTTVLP
OX1R antag-2: antagonists of human orexin 1 receptor; O43613; CHO/OX1R cells, Fluo-8 calcium fluorescence, orexin A; inhibition, % at 5 µM; 330,000 tested, 0.43% active; AID 434989;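 active = inhibition above its plate's threshold, mean inhibition of all tested compounds on the plate plus 3 SD, cut at about 37% in these data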;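 note: 0% = orexin A challenge wells and 100% = SB-334867-A antagonist wells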
TAAR1 ag: human TAAR1 agonism. Q96RJ0. CHO RD-HGA16 TAAR1, Fluo-8 calcium fluorescence; vehicle wells 0%, saturating PEA agonist 100%. activation, % at 3 µM. 360,000 tested, 0.99% active;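 active = activation above the mean activation of all test compounds in the run plus 3 SD, cut at about 38% in these data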
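Test system: RD-HGA16 (CHO) cells co-expressing Gα16 and hTAAR1; dosing: one-point dosing at 3 µM (nominal); timing: 17-24 h seeding, 75 min 37 °C dye, 30 min RT; signal: kinetic Fluo-8 calcium fluorescence; read-out basis: % activation relative to PEA EC100 response; controls: DMSO and PEA EC100; replicates: n 1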
CHO parental Ca: signal in parental CHO cells, OX1R antagonist counter-screen; inhibition, % at 5.6 µM; 330,000 tested, 0.63% active; parental CHO-K1, ATP-induced calcium, Fluo-8 fluorescence; AID 463079;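 active = inhibition above that plate's mean sample inhibition plus 3 SD, cut at about 26% in these data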;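 note: 0% = ATP-challenged DMSO wells and 100% = DMSO wells without ATP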
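material = parental CHO cells | also added = ATP as calcium-mobilizing challenge | dosing = single point at 5.6 µM | detection = intracellular calcium via Fluo-8 no-wash fluorescent dye | read-out = % inhibition | benchmarks = low control ATP plus DMSO, high control DMSO only | repeats = one well per compound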
GPR7 antag: human neuropeptides B/W receptor 1 antagonism | GPR7-expressing cells, fluorescence antagonist assay | 290,000 tested, 1.1% active | AID 1861 | inhibition, % at 4.4 µM; in the data active = inhibition above about 16%, passing the limit was not always enough;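 note: cells stimulated with the agonist NPW; 0% = agonist with vehicle and 100% = vehicle without agonist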
TAAR1 antagonist: antagonists of human TAAR1. CHO RD-HGA16 TAAR1, Fluo-8 calcium fluorescence, antagonist. inhibition, % at 3 µM. 360,000 tested, 1.5% active;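 active = inhibition above a per-plate cutoff, the mean inhibition of test compounds on that plate plus 3 SD, cut at about 49% in these data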;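 note: 0% = DMSO plus EC80 beta-PEA response and 100% = DMSO alone without agonist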
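System: RD-HGA16 CHO cells with stable hTAAR1 and Gα16 | Probe or stimulus: EC80 β-phenethylamine stimulus | Dosing: 3 µM, single point | Times: Dye loading 75 min at 37 °C, then 30 min room temperature | Measured by: Fluo-8 calcium-sensitive fluorescence | Read-out basis: % inhibition of agonist calcium response | Replicates: n of 1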
Starred values were filed as active, the others as inactive. The list is not random: actives were taken first. Their share in the collection is about 4.6%.

`COC(=O)[C@]12C[C@H](CC(=O)NCCC(C)C)C(=O)N(Cc3ccc4c(c3)OCO4)C1=C[C@H](C(C)(C)C)O[C@@H]2C` gave TAAR1 ag -2 and TAAR1 antagonist -32.
Screening COc1ccccc1Cc1c(C2CCCCC2)nc2cc(C)c(Br)c(C)n12 returned TAAR1 ag 0 and TAAR1 antagonist -1.
COc1ccc(NC(=O)CSc2nnc3ccc(-c4cccnc4)nn23)cc1 was read as OX1R antag-1 63*, OX1R antag-2 -16, TAAR1 ag 0, CHO parental Ca -16 and TAAR1 antagonist -10.
O=C(NCC(c1ccco1)N1CCc2ccccc2C1)c1cccc([N+](=O)[O-])c1 (stereo unspecified) was read as OX1R antag-1 27, OX1R antag-2 3, TAAR1 ag 2, CHO parental Ca -24 and TAAR1 antagonist 16.
For C[C@H]1CCCCO[C@@H](CN(C)CC2CC2)[C@@H](C)CN([C@@H](C)CO)C(=O)c2cc(NS(=O)(=O)c3ccccc3)ccc2O1 the results were TAAR1 ag -1 and TAAR1 antagonist -1.
For CCCCN1C[C@H](C)[C@@H](CC(=O)NC)C1=O the results were TAAR1 ag 1 and TAAR1 antagonist -6.
For COc1ccc(S(=O)(=O)N[C@H]2CC[C@H](CCNC(=O)c3ccccc3F)O[C@@H]2CO)cc1 the results were TAAR1 ag 0 and TAAR1 antagonist 4.
For COc1ccc(Nc2ccncc2[N+](=O)[O-])cc1 the results were OX1R antag-1 41*, OX1R antag-2 -13, TAAR1 ag 3, CHO parental Ca 3, GPR7 antag -8 and TAAR1 antagonist 13.
`Cc1ccc(CN2CCN(c3cccc4[nH]ccc34)CC2)cc1` gave OX1R antag-1 -5, OX1R antag-2 -12, TAAR1 ag 6, CHO parental Ca -10, GPR7 antag -15 and TAAR1 antagonist -16.
`Cc1c(O)cc2c(c1O)C(=O)CC(c1ccccc1)O2` (stereo unspecified) gave OX1R antag-1 4, OX1R antag-2 105*, TAAR1 ag 0, CHO parental Ca 100* and TAAR1 antagonist 8.
O=C1N[C@@H](Cc2ccccc2)COC(=O)[C@@H](Cc2ccc(F)cc2)C/C=C\C[C@@H]1CC(=O)N(CCO)Cc1ccccc1 was read as OX1R antag-1 24, OX1R antag-2 34, TAAR1 ag 28, CHO parental Ca -4 and TAAR1 antagonist 54*.
`Oc1ccc(C[C@@H]2CNCCN2CCCCC2CCCCC2)cc1` gave OX1R antag-1 5, OX1R antag-2 -4, TAAR1 ag 43*, CHO parental Ca 20 and TAAR1 antagonist 3.
`O=C(CC1S/C(=N/N=C/c2c[nH]c3ccccc23)NC1=O)Nc1ccccc1` (stereo unspecified) gave OX1R antag-1 14, OX1R antag-2 1, TAAR1 ag 5, CHO parental Ca 7, GPR7 antag 18* and TAAR1 antagonist 18.
For O=C(Nc1ccc(N2CCN(c3ccc(C(F)(F)F)cn3)CC2)nc1)c1cccs1 the results were OX1R antag-1 6, OX1R antag-2 15, TAAR1 ag 3, CHO parental Ca -8, GPR7 antag -18 and TAAR1 antagonist -23.
Screening COc1cccc(NC(=O)C2(C)CCN2CCc2ccccc2)c1 (stereo unspecified) returned TAAR1 ag 5 and TAAR1 antagonist 5.
Screening Cc1ccc(C(=O)NCCc2ccccc2)cc1 returned OX1R antag-1 10, OX1R antag-2 4, CHO parental Ca -3 and GPR7 antag -13.
Screening COCCNC(=O)c1ccc2c(c1)S(=O)(=O)c1cc(Cl)ccc1C2=O returned OX1R antag-1 42*, OX1R antag-2 -11, TAAR1 ag 8, CHO parental Ca -21 and TAAR1 antagonist 13.
For CCCc1c(-c2cccc(Br)c2)ncn1Cc1ccccc1OC the results were TAAR1 ag 3 and TAAR1 antagonist 13.
Screening COc1ccc(C(=O)N/N=C/c2sc3ccccc3c2O)cc1 returned OX1R antag-1 17, OX1R antag-2 15, CHO parental Ca 4 and GPR7 antag -1.
COC(=O)[C@H](C)NC(=O)NC1CCCc2ccccc21 (stereo partly specified) was read as OX1R antag-1 4, OX1R antag-2 61*, CHO parental Ca 36* and GPR7 antag -2.
Screening Cc1ccc2nsnc2c1S(=O)(=O)N1CCN(C(=O)C2CCCO2)CC1 (stereo unspecified) returned OX1R antag-1 69*, OX1R antag-2 -12, TAAR1 ag 4, CHO parental Ca -19, GPR7 antag 7 and TAAR1 antagonist -3.
For CC(C)NC(=O)C1(C)CSCC(=O)N1C1CC1 (stereo unspecified) the results were TAAR1 ag 0 and TAAR1 antagonist -18.
Screening CCCCn1c(N)c(N(CCOC)C(=O)COC(=O)c2ccccc2NCCO)c(=O)[nH]c1=O returned TAAR1 ag 2 and TAAR1 antagonist -7.
Screening CC(C)(C)n1nnnc1C(c1ccccn1)N(Cc1ccccc1)Cc1ccc(Cl)cc1 (stereo unspecified) returned OX1R antag-1 10, OX1R antag-2 -20, TAAR1 ag 6, CHO parental Ca -2, GPR7 antag -1 and TAAR1 antagonist -10.
`COc1ccccc1OCC(=O)Nc1ccc(CSc2ccccc2)cc1C` gave OX1R antag-1 21, OX1R antag-2 -15, TAAR1 ag -1, CHO parental Ca 30*, GPR7 antag 8 and TAAR1 antagonist 23.
`Cc1c(NC(=O)/C=C/c2cn(-c3ccccc3)nc2-c2ccccc2)c(=O)n(-c2ccccc2)n1C` gave OX1R antag-1 22, OX1R antag-2 -14, TAAR1 ag 12, CHO parental Ca -29, GPR7 antag -7 and TAAR1 antagonist 52*.
O=C(Nc1ccccc1)c1ccc(-c2ccccc2)s1 was read as OX1R antag-1 14, OX1R antag-2 -5, TAAR1 ag 38*, CHO parental Ca 20, GPR7 antag 17 and TAAR1 antagonist 39.
